# What was measured:
# [1] = Lipophilicity, log D of the compound at pH 7.4; format: physicochemical; settings: buffer
# [2] = Dissociation constant, pKa of the compound; format: physicochemical
# [3] = Intrinsic clearance in human liver microsomes at 1 mg/ml; format: ADME, Microsome; settings: read-out: CLH
# Procedure, shortened: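 Compound incubated 45 min at 37 °C with human liver microsomes at 1 mg/mL. CLint is taken from the rate of parent disappearance.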
# Cytochrome P450 3A4 [4] = target: T1, Cytochrome P450 3A4 (Homo sapiens, UniProt P08684); test: Inhibition of human recombinant CYP3A4 coexpressed in Escherichia coli; format: ADME
# Procedure, shortened: (§1)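 Human recombinant cytochrome P450s at 37 °C. Read-out is inhibition of metabolic degradation of each isoform's substrate. Percent inhibition is measured at five test concentrations and converted to IC50.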
# Cytochrome P450 2D6 [5] = target: T2, Cytochrome P450 2D6 (Homo sapiens, UniProt P10635); test: Inhibition of human recombinant CYP2D6 coexpressed in Escherichia coli; format: ADME; procedure, shortened: as §1
# Cytochrome P450 2C8 [6] = target: T3, Cytochrome P450 2C8 (Homo sapiens, UniProt P10632); test: Inhibition of human recombinant CYP2C8 coexpressed in Escherichia coli; format: ADME; procedure, shortened: as §1
# T3 sequence (P10632 whole entry): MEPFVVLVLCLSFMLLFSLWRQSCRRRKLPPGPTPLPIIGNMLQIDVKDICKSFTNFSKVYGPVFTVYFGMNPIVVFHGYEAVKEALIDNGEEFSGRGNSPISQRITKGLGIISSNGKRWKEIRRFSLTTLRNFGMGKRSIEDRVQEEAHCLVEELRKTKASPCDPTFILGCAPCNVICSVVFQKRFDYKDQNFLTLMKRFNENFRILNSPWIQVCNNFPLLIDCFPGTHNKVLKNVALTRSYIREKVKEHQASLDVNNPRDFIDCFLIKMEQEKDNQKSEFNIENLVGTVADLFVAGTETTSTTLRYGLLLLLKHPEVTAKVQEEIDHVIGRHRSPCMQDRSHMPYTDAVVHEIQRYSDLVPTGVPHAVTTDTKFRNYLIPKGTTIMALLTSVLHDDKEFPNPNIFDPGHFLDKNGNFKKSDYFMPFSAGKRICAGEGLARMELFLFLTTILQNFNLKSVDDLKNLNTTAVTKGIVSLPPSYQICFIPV
# Cytochrome P450 2C9 [7] = target: T4, Cytochrome P450 2C9 (Homo sapiens, UniProt P11712); test: Inhibition of human recombinant CYP2C9 coexpressed in Escherichia coli; format: ADME; procedure, shortened: as §1
# Cytochrome P450 2C19 [8] = target: T5, Cytochrome P450 2C19 (Homo sapiens, UniProt P33261); test: Inhibition of human recombinant CYP2C19 coexpressed in Escherichia coli; format: ADME; procedure, shortened: as §1
# Cytochrome P450 1A2 [9] = target: T6, Cytochrome P450 1A2 (Homo sapiens, UniProt P05177); test: Inhibition of human recombinant CYP1A2 coexpressed in Escherichia coli using phenacetin as probe; format: ADME; procedure, shortened: as §1
# T6 sequence (P05177 whole entry): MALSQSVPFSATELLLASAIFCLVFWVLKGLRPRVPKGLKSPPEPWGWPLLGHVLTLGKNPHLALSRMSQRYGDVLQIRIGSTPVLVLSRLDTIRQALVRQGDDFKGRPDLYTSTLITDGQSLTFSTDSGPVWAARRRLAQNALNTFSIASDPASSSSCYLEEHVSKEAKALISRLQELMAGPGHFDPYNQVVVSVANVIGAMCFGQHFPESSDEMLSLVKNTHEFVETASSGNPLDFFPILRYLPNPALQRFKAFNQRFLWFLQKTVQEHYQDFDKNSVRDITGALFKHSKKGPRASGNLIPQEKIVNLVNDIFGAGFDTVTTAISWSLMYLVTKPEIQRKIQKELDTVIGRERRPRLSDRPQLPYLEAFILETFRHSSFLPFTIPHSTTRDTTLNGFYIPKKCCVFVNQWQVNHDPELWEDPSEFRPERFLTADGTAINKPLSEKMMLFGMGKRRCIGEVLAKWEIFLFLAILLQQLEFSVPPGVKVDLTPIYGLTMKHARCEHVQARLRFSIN
# CYP3A4 = CYP3A4 (Homo sapiens, UniProt P08684); test: Time dependent inhibition of human recombinant CYP3A4 coexpressed in Escherichia coli at 50 uM using midazolam as probe; format: ADME
# Procedure, shortened: (§2)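 Time-dependent inhibition of human recombinant P450s. Compound is preincubated 30 min at 37 °C with and without NADPH, then percent inhibition is read. Run at 10 and 50 μM, with the 50 μM value reported.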
# CYP2D6 = CYP2D6 (Homo sapiens, UniProt P10635); test: Time dependent inhibition of human recombinant CYP2D6 coexpressed in Escherichia coli at 50 uM using bufuralol as probe; format: ADME; procedure, shortened: as §2
# CYP2C8 = target: T7, CYP2C8 (Homo sapiens, UniProt P10632); test: Time dependent inhibition of human recombinant CYP2C8 coexpressed in Escherichia coli at 50 uM using amodiaquine as probe; format: ADME; procedure, shortened: as §2
# T7 sequence (P10632 whole entry): T3 sequence (P10632 whole entry)
# CYP2C9 = CYP2C9 (Homo sapiens, UniProt P11712); test: Time dependent inhibition of human recombinant CYP2C9 coexpressed in Escherichia coli at 50 uM using diclofenac as probe; format: ADME; procedure, shortened: as §2
# CYP2C19 = CYP2C19 (Homo sapiens, UniProt P33261); test: Time dependent inhibition of human recombinant CYP2C19 coexpressed in Escherichia coli at 50 uM using mephenytoin as probe; format: ADME; procedure, shortened: as §2
# CYP1A2 = target: T8, CYP1A2 (Homo sapiens, UniProt P05177); test: Time dependent inhibition of human recombinant CYP1A2 coexpressed in Escherichia coli at 50 uM using phenacetin as probe; format: ADME; procedure, shortened: as §2
# T8 sequence (P05177 whole entry): T6 sequence (P05177 whole entry)
# Cytochrome P450 3A4 [10] = target: T1, Cytochrome P450 3A4; test: Activity of human recombinant CYP3A4 assessed as enzyme contribution towards compound metabolism at 37 degC; format: ADME; design: concentration or dose not given beside the values
# Procedure, shortened: (§3)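 CYP reaction phenotyping with human recombinant P450 isoforms at 37 °C. Each isoform's share of compound metabolism is given as percent contribution relative to the other isoforms in the test.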
# Cytochrome P450 2D6 [11] = target: T2, Cytochrome P450 2D6; test: Activity of human recombinant CYP2D6 assessed as enzyme contribution towards compound metabolism at 37 degC; format: ADME; procedure, shortened: as §3
# Cytochrome P450 1A2 [12] = target: T6, Cytochrome P450 1A2; test: Activity of human recombinant CYP1A2 assessed as enzyme contribution towards compound metabolism at 37 degC; format: ADME; procedure, shortened: as §3
# Cytochrome P450 2C9 [13] = target: T4, Cytochrome P450 2C9; test: Activity of human recombinant CYP2C9 assessed as enzyme contribution towards compound metabolism at 37 degC; format: ADME; procedure, shortened: as §3
# Cytochrome P450 2C19 [14] = target: T5, Cytochrome P450 2C19; test: Activity of human recombinant CYP2C19 assessed as enzyme contribution towards compound metabolism at 37 degC; format: ADME; procedure, shortened: as §3
# Cytochrome P450 2C8 [15] = target: T3, Cytochrome P450 2C8; test: Activity of human recombinant CYP2C8 assessed as enzyme contribution towards compound metabolism at 37 degC; format: ADME; procedure, shortened: as §3
# [16] = target: Voltage-gated inwardly rectifying potassium channel KCNH2 (Homo sapiens, UniProt Q12809); test: Inhibition of human ERG channel expressed in CHO cells by patch clamp assay
# Sequence of Voltage-gated inwardly rectifying potassium channel KCNH2 (Q12809 whole entry, canonical isoform): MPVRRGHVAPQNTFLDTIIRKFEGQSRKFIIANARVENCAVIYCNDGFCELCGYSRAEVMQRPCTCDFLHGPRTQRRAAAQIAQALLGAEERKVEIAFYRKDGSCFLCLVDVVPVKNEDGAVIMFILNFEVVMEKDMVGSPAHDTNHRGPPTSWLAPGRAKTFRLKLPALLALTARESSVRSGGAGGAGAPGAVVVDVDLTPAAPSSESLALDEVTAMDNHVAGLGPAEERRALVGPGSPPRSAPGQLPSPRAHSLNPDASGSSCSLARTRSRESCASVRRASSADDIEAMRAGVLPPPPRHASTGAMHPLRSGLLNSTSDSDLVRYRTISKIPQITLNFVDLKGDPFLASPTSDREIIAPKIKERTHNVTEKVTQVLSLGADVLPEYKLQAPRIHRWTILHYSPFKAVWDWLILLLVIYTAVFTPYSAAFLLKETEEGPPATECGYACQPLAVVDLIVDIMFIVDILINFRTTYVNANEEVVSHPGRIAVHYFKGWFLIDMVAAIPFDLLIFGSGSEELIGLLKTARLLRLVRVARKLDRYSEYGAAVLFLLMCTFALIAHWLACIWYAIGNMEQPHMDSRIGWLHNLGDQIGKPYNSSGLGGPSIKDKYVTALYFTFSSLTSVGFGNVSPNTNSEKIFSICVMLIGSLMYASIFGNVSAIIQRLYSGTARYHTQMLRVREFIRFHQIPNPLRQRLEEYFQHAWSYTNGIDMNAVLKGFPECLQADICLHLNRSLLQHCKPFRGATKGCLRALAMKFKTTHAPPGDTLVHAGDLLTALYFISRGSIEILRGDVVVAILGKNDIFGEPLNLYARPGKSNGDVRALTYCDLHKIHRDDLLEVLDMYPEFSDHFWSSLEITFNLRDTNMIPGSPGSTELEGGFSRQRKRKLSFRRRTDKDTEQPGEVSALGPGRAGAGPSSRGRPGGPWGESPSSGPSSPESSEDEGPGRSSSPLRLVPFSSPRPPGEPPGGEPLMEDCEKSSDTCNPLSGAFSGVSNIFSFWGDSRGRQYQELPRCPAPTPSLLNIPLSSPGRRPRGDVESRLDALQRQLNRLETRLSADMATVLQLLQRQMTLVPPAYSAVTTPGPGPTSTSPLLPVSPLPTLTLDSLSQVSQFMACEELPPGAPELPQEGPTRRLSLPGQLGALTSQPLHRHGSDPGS
# Sequence of CYP2C9 (P11712 whole entry): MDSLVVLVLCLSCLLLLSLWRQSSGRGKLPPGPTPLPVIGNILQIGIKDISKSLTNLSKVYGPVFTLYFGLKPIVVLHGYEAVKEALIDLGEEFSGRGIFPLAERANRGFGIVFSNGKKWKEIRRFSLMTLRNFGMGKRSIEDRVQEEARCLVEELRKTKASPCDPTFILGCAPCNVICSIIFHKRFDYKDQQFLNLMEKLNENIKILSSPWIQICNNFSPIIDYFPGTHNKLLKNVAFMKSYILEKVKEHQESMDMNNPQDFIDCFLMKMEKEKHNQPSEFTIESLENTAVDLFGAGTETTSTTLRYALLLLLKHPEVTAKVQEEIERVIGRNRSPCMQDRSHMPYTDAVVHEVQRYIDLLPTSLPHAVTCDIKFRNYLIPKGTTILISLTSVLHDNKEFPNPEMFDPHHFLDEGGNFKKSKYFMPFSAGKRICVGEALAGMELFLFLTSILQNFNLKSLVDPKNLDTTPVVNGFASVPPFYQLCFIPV
# T4 sequence (P11712 whole entry): as above
# T2 sequence (P10635 whole entry): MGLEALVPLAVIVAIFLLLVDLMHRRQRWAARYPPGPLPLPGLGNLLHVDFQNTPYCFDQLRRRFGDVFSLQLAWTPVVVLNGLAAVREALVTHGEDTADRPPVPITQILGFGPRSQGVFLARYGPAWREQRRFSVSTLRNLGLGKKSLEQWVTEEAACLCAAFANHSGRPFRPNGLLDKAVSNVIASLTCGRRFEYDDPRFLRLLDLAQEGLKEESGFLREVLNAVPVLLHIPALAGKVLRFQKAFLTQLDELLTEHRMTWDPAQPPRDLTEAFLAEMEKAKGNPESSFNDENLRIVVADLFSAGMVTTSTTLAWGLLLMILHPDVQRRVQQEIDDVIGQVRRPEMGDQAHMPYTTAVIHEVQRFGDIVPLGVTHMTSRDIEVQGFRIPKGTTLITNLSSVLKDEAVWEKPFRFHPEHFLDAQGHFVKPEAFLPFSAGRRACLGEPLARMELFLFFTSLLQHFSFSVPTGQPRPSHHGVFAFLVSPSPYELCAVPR
# Sequence of CYP2D6 (P10635 whole entry): as above
# T5 sequence (P33261 whole entry): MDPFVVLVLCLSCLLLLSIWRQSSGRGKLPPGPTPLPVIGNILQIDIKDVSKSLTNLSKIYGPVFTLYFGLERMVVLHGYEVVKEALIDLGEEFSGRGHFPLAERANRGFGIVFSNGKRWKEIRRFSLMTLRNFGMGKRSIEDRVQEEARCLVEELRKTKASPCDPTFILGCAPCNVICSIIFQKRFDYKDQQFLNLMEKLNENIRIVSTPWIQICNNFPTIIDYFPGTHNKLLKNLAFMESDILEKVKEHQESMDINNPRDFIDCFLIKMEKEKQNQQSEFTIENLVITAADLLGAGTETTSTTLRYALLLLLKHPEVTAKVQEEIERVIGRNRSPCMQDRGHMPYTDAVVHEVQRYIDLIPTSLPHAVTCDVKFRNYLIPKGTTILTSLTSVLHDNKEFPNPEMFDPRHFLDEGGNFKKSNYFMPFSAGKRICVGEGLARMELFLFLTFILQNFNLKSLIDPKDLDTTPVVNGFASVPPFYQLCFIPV
# Sequence of CYP2C19 (P33261 whole entry): as above
# Sequence of CYP3A4 (P08684 whole entry): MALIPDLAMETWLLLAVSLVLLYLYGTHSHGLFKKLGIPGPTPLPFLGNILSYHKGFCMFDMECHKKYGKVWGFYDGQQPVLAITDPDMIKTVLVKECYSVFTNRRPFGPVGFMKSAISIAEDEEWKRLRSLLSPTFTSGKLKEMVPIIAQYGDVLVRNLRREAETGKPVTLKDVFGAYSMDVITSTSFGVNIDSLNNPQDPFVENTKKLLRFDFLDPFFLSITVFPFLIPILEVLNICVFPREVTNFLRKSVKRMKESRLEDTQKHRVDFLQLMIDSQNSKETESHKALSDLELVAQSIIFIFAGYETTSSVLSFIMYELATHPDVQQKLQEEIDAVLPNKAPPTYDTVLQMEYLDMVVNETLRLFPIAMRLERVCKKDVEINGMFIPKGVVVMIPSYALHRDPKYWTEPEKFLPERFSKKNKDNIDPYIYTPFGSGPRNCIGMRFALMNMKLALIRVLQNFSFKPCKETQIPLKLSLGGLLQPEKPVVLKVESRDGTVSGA
# T1 sequence (P08684 whole entry, canonical isoform): as the sequence (P08684 whole entry) above
SMILES,logD [1],pKa [2],microsomal CLint [3] [µL/min/mg],IC50 (Cytochrome P450 3A4 [4]) [µM],IC50 (Cytochrome P450 2D6 [5]) [µM],IC50 (Cytochrome P450 2C8 [6]) [µM],IC50 (Cytochrome P450 2C9 [7]) [µM],IC50 (Cytochrome P450 2C19 [8]) [µM],IC50 (Cytochrome P450 1A2 [9]) [µM],inhibition at 50 µM (CYP3A4) [%],inhibition at 50 µM (CYP2D6) [%],inhibition at 50 µM (CYP2C8) [%],inhibition at 50 µM (CYP2C9) [%],inhibition at 50 µM (CYP2C19) [%],inhibition at 50 µM (CYP1A2) [%],Activity (Cytochrome P450 3A4 [10]) [%],Activity (Cytochrome P450 2D6 [11]) [%],Activity (Cytochrome P450 1A2 [12]) [%],CYP isoform contribution to compound metabolism (Cytochrome P450 2C9 [13]) [%],Activity (Cytochrome P450 2C19 [14]) [%],also measured
CCOC(=O)N1CCN(Cc2nnc(-c3cccc(Cl)c3)o2)CC1,3.3,3.5,–,–,–,–,–,–,–,–,–,–,–,–,–,–,–,–,–,–,–
c1cncc(-c2ccc(-c3nnc(C4CN5CCC4CC5)o3)o2)c1 (centres undefined),< 0,9.1,–,–,–,–,–,–,–,–,–,–,–,–,–,–,–,–,–,–,IC50 [16]: 20.2 µM
O=C(NC1CCCCC1)c1nc(CS(=O)(=O)c2ccccc2)no1,–,–,50,> 20,> 20,> 20,> 20,> 20,> 20,< 7,< 9,< 13,< 19,< 19,< 7,91.5,0.1,0.2,0.3,7.9,Activity (Cytochrome P450 2C8 [15]): 0%

# The next lines start with results.
logD [1],pKa [2],microsomal CLint [3] [µL/min/mg],IC50 (Cytochrome P450 3A4 [4]) [µM],IC50 (Cytochrome P450 2D6 [5]) [µM],IC50 (Cytochrome P450 2C8 [6]) [µM],IC50 (Cytochrome P450 2C9 [7]) [µM],IC50 (Cytochrome P450 2C19 [8]) [µM],IC50 (Cytochrome P450 1A2 [9]) [µM],inhibition at 50 µM (CYP3A4) [%],inhibition at 50 µM (CYP2D6) [%],inhibition at 50 µM (CYP2C8) [%],inhibition at 50 µM (CYP2C9) [%],inhibition at 50 µM (CYP2C19) [%],inhibition at 50 µM (CYP1A2) [%],Activity (Cytochrome P450 3A4 [10]) [%],Activity (Cytochrome P450 2D6 [11]) [%],Activity (Cytochrome P450 1A2 [12]) [%],CYP isoform contribution to compound metabolism (Cytochrome P450 2C9 [13]) [%],Activity (Cytochrome P450 2C19 [14]) [%],SMILES,also measured
4.8,3.4,–,–,–,–,–,–,–,–,–,–,–,–,–,–,–,–,–,–,CCOC(=O)N1CCN(Cc2nc(-c3cccc(Cl)c3)no2)CC1,–
–,–,8,> 20,> 20,> 20,> 20,> 20,> 20,< 7,< 11,< 14,< 19,< 12,< 10,100,0,0,0,0,Clc1cc(-c2nnc(CSc3nnc(-c4ccncc4)n3C3CC3)o2)ccn1,Activity (Cytochrome P450 2C8 [15]): 0%
–,–,< 5,> 20,5.7,> 20,1.7,9.8,> 20,< 7,< 11,< 14,< 19,< 12,< 10,0,100,0,0,0,O=C(NCc1ccncc1)c1nnc(CS(=O)(=O)c2ccccc2)o1,Activity (Cytochrome P450 2C8 [15]): 0%
4.3,4,–,–,–,–,–,–,–,–,–,–,–,–,–,–,–,–,–,–,CCOC(=O)N1CCN(Cc2noc(-c3cc(Cl)ccc3F)n2)CC1,IC50 [16]: 31 µM
3.2,3.5,–,–,–,–,–,–,–,–,–,–,–,–,–,–,–,–,–,–,CCOC(=O)N1CCN(Cc2nnc(-c3cc(Cl)ccc3F)o2)CC1,–

# From ChEMBL document CHEMBL2069246, “Oxadiazoles in medicinal chemistry” (J Med Chem, 2012)
